Calls of active or inactive are those of the source. No cut-off for these calls is given here. Bounds are passed on as bounds.

Experiment [1] is described as follows: (§1) Induction of prostaglandin-like activity in CD-1 mouse ovary assessed as fold increase in [14C]-cAMP formation using ATP-[14C] substrate at 10 ug/ml after 30 mins incubation by PG assay. It is filed as functional, Female gonad. In general terms: cAMP levels reflect the balance of adenylyl cyclase and phosphodiesterase activity.
A short description of experiment [2]: (§2) Induction of prostaglandin-like activity in CD-1 mouse ovary assessed as fold increase in [14C]-cAMP formation using ATP-[14C] substrate at 25 ug/ml after 30 mins incubation by PG assay. It is filed as functional, Female gonad.
A short description of experiment [3]: (§3) Induction of prostaglandin-like activity in CD-1 mouse ovary assessed as fold increase in [14C]-cAMP formation using ATP-[14C] substrate at 100 ug/ml after 30 mins incubation by PG assay. The class given is functional, Female gonad.
Experiment [4] relates to Platelet. The experiment in a line: Inhibition of bovine collagen-induced platelet aggregation isolated from po treated Hartley guinea pig after 1 hr treatment. It is filed as functional. Particulars: Cavia porcellus. The essentials: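 Male Hartley guinea pigs (0.6-1.1 kg) dosed orally, suspended in 5 ml/kg EtOH-H2O Emulphor, three animals at each of three doses plus vehicle controls. Cardiac-puncture blood taken 1 h later, pooled per group, PRP spun at 200g for 10 min, platelets matched with PPP.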

The species named for experiment [5] is Mus musculus. The description is as §2. It is filed as functional. As to conditions: Female gonad.
The species entered for experiment [6] is Mus musculus. The description is as §3. It is filed as functional. As to conditions: Female gonad.
For experiment [7], the species on record is Mus musculus. The description is as §1. It is filed as functional. Particulars: Female gonad.
The test system of experiment [8] is Platelet. Briefly: Inhibition of bovine collagen-induced platelet aggregation isolated from ip treated Hartley guinea pig after 1 hr treatment. Particulars: Cavia porcellus. The class given is functional.

For orientation: ED50 means the midpoint of the dose-response relation. A higher ED50 goes with weaker potency. For `CS(=O)(=O)N(C/C=C\CCCC(=O)O)C/C=C/C(O)COc1ccc(F)cc1` (configuration not stated), the “fold change (FC)” value is listed as 2 in experiment [1], 4 in experiment [2] and 11 in experiment [3]. Also, the 50% effect level with Platelet [4] (ED50) was put at a dose of 0.01 mg/kg.

As to `CCCCCC(O)CCCN(CCCCCCC(=O)O)S(C)(=O)=O` (racemic), the “fold change (FC)” value worked out at 40 in experiment [1], 56 in experiment [2] and 61 in experiment [3]. In the experiment with Platelet [4], this compound displayed an ED50 of 6 mg/kg.

For the compound `CS(=O)(=O)N(CCCCCCC(=O)O)CCCC(O)COc1ccccc1F` (configuration not stated), the outcome in the experiment filed under Mus musculus [5] and in the experiment listed under Mus musculus [6] was inactive. This compound also registered a median effective dose (ED50) with Platelet [4] of 0.15 mg/kg.

In the case of `CC(=O)C(CCCCCCC(=O)O)CCCC(O)COc1ccccc1OCc1ccccc1` (configuration not stated), the result in the experiment listed under Mus musculus [5] and in the experiment listed under Mus musculus [6] was inactive. The ED50 in the experiment with Platelet [4] is more than 10 mg/kg.

Take `CC(O)C(CCCCCCC(=O)O)CCCC(O)COc1cccc(Cl)c1` (configuration not stated): the outcome in the experiment filed under Mus musculus [5] was inactive. The “fold change (FC)” value in experiment [3] was found to be 2. In the experiment with Platelet [4], this compound gave a 50% effective dose (ED50) of 7.5 mg/kg.

As to `COc1ccc(OCC(O)CCCN(CCCCCCC(=O)O)S(C)(=O)=O)cc1` (configuration not stated), the result in the experiment filed under Mus musculus [7] was inactive. Besides, the results for the “fold change (FC)” value in experiment [2] and in experiment [3] were 3 and 16, respectively. For the same compound, the 50% effective dose (ED50) in the experiment on Platelet [4] was more than 10 mg/kg.

For `CC(=O)C(CCCCCCC(=O)O)CCCC(O)COc1ccccc1O` (configuration not stated), the result in the experiment filed under Mus musculus [5] and in the experiment filed under Mus musculus [6] was inactive. In the experiment on Platelet [4], the 50% effective dose (ED50) came out at 5 mg/kg.

Turning to `CS(=O)(=O)N(CCCCCCC(=O)O)CCCC(O)CS(=O)(=O)c1ccc(F)cc1` (configuration not stated), the outcome in the experiment filed under Mus musculus [5] was inactive. In experiment [3], the “fold change (FC)” value came out at 3. The ED50 with Platelet [4] is more than 10 mg/kg.

`CS(=O)(=O)N(C/C=C\CCCC(=O)O)C/C=C/C(O)COc1cccc(C(F)(F)F)c1` (configuration not stated): the outcome in the experiment listed under Mus musculus [5] and in the experiment listed under Mus musculus [6] was inactive. Also, it took a dose of 5 mg/kg to reach the 50% effect level with Platelet [4] (ED50).

Consider `CS(=O)(=O)N(CCCCCCC(=O)O)CCCC(O)COc1ccccc1` (configuration not stated), for which the outcome in the experiment listed under Mus musculus [5] was inactive. Moreover, the “fold change (FC)” value in experiment [3] is listed as 3. The compound further displayed an ED50 with Platelet [4] of 1 mg/kg.

As to `CC(O)C(CCCCCCC(=O)O)CCCC(O)COc1ccc(F)cc1` (configuration not stated), the result in the experiment listed under Mus musculus [5] was inactive. The “fold change (FC)” value in experiment [3] is listed as 3. In the experiment on Platelet [4], this compound registered a median effective dose (ED50) of 1 mg/kg.

Take `CC(O)C(C/C=C\CCCC(=O)O)CCCC(O)COc1ccc(F)cc1` (configuration not stated): the result in the experiment listed under Mus musculus [5] was inactive. The “fold change (FC)” value in experiment [3] is on record as 3. It took a dose of 0.12 mg/kg to reach the 50% effect level in the experiment with Platelet [4] (ED50).

`CS(=O)(=O)N(CCCCCCC(=O)O)CCCC(O)COc1ccc(Cl)cc1` (configuration not stated): the figures for the “fold change (FC)” value in experiment [1], in experiment [2] and in experiment [3] were 8, 21 and 31, respectively. This compound came in with a median effective dose (ED50) in the experiment with Platelet [4] of 10 mg/kg.

As for `CC(=O)C(CCCCCCC(=O)O)CCCC(O)COc1cccc(C(F)(F)F)c1` (configuration not stated), the outcome in the experiment filed under Mus musculus [5] and in the experiment filed under Mus musculus [6] was inactive. The compound further gave an ED50 in the experiment on Platelet [4] of more than 10 mg/kg.

Take `CC(=O)C(CC#CCCCC(=O)O)CCCC(O)COc1ccc(F)cc1` (configuration not stated): the outcome in the experiment listed under Mus musculus [5] and in the experiment filed under Mus musculus [6] was inactive. Moreover, the ED50 in the experiment with Platelet [4] worked out at 0.25 mg/kg.

Take `Cc1ccc(OCC(O)CCCN(CCCCCCC(=O)O)S(C)(=O)=O)cc1` (configuration not stated): the “fold change (FC)” value turned out to be 4 in experiment [1], 11 in experiment [2] and 16 in experiment [3]. This compound also gave a median effective dose (ED50) in the experiment with Platelet [4] of 5 mg/kg.

Take `CC(O)C(CCCCCCC(=O)O)CCCC(O)COc1ccccc1F` (configuration not stated): the result in the experiment listed under Mus musculus [5] and in the experiment listed under Mus musculus [6] was inactive. Besides, the ED50 in the experiment with Platelet [4] was determined as 7.5 mg/kg.

As for `CC(O)C(CCCCCCC(=O)O)CCCC(O)COc1ccc(C(F)(F)F)cc1` (configuration not stated), the result in the experiment listed under Mus musculus [5] and in the experiment filed under Mus musculus [6] was inactive. Further, the ED50 in the experiment with Platelet [4] amounted to 1 mg/kg.

As to `CCCCCC(O)CCCC(CCCCCCC(=O)O)C(C)=O` (mixture of isomers), the “fold change (FC)” value in experiment [1] was 11; in experiment [2], 14; in experiment [3] it was 23. This compound displayed a 50% effective dose (ED50) in the experiment with Platelet [4] of 6.5 mg/kg.

For the compound `CC(=O)C(CCCCCCC(=O)O)CCCC(O)COc1ccc(C(C)(C)C)cc1` (configuration not stated), the result in the experiment filed under Mus musculus [5] and in the experiment listed under Mus musculus [6] was inactive. This compound came in with an ED50 in the experiment with Platelet [4] of 10 mg/kg.

As to `CS(=O)(=O)N(CCCCCCC(=O)O)CCCC(O)COc1cccc(F)c1` (configuration not stated), the “fold change (FC)” value in experiment [2] amounted to 2; in experiment [3], 4. This compound also gave an ED50 with Platelet [4] of 1 mg/kg.

Regarding `CC(O)C(CC#CCCCC(=O)O)CCCC(O)COc1ccc(F)cc1` (configuration not stated), the outcome in the experiment listed under Mus musculus [5] was inactive. In experiment [3], the “fold change (FC)” value was 2. In the experiment with Platelet [4], this compound gave a median effective dose (ED50) of 0.04 mg/kg.

Turning to `CS(=O)(=O)N(CCCCCCC(=O)O)CCCC(O)COc1ccc(F)cc1` (configuration not stated), the “fold change (FC)” value in experiment [1] was determined as 2; in experiment [2], 7; in experiment [3], 11. Further, the median effective dose (ED50) in the experiment on Platelet [4] turned out to be 0.04 mg/kg.

`CC(=O)Oc1ccccc1C(=O)O` [ASPIRIN] yielded a median effective dose (ED50) in the experiment with Platelet [4] of 4.5 mg/kg.

As for `CC(=O)C(CCCCCCC(=O)O)CCCC(O)COc1ccc(F)cc1` (configuration not stated), the outcome in the experiment listed under Mus musculus [5] was inactive. The “fold change (FC)” value in experiment [3] is listed as 4. The compound also yielded an ED50 in the experiment on Platelet [4] of 0.5 mg/kg.

On to `CCCCC[C@H](O)/C=C/[C@H]1[C@H](O)CC(=O)[C@@H]1CCCCCCC(=O)O` [ALPROSTADIL], for which the “fold change (FC)” value in experiment [1] turned out to be 60. The same compound registered a median effective dose (ED50) in the experiment on Platelet [8] of 0.02 mg/kg.

As to `CS(=O)(=O)N(CCCCCCC(=O)O)CCCC(O)COc1cccc(Cl)c1` (configuration not stated), the outcome in the experiment listed under Mus musculus [5] was inactive. Also, in experiment [3], the “fold change (FC)” value is on record as 5. Moreover, the ED50 with Platelet [4] is 1 mg/kg.

For the compound `CC(=O)C(C/C=C\CCCC(=O)O)CCCC(O)COc1ccc(F)cc1` (configuration not stated), in the experiment listed under Mus musculus [5], the outcome was inactive. In addition, the “fold change (FC)” value in experiment [3] is recorded as 2. This compound also came in with a median effective dose (ED50) in the experiment on Platelet [4] of 0.09 mg/kg.

Consider `CS(=O)(=O)N(CCCCCCC(=O)O)CCCC(O)CSc1ccc(F)cc1` (configuration not stated), for which the “fold change (FC)” value in experiment [1] was determined as 6; in experiment [2], 14; in experiment [3], 18. This compound also had a median effective dose (ED50) in the experiment with Platelet [4] of 6 mg/kg.

Source of the values: ChEMBL document CHEMBL3244406, “11,12-Secoprostaglandins. 5. 8-Acetyl- or 8-(1-hydroxyethyl)-12-hydroxy-13-aryloxytridecanoic acids and sulfonamide isosteres as inhibitors of platelet aggregation” (1978).
